Experimental data taken from ChEMBL document CHEMBL1127559, “Syntheses and anticholinesterase activity of tetrahydrobenzazepine carbamates” (J Med Chem, 1994).

Legend:
[1] = species on record: Mus musculus; test: Minimal dose to produce side effects was determined for tremor; format: functional
In short: (§1)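 Mice fasted overnight, dosed ip or po at 10 mL/kg and housed singly in novel cages. Salivation, tremor and diarrhea each scored on a 5-point scale at 15, 30 and 60 min post-dose. Value is the minimal dose producing the sign.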

[2] = species on record: Mus musculus; test: Minimal dose to produce side effects was determined for diarrhea; format: functional; in short: as §1
[3] = species on record: Mus musculus; test: Minimal dose to produce side effects was determined for salivation; format: functional; in short: as §1
[4] = target: Acetylcholinesterase (Homo sapiens, UniProt P22303); test: In vitro inhibitory activity against human acetylcholinesterase; format: functional
Chain of Acetylcholinesterase (P22303 whole entry): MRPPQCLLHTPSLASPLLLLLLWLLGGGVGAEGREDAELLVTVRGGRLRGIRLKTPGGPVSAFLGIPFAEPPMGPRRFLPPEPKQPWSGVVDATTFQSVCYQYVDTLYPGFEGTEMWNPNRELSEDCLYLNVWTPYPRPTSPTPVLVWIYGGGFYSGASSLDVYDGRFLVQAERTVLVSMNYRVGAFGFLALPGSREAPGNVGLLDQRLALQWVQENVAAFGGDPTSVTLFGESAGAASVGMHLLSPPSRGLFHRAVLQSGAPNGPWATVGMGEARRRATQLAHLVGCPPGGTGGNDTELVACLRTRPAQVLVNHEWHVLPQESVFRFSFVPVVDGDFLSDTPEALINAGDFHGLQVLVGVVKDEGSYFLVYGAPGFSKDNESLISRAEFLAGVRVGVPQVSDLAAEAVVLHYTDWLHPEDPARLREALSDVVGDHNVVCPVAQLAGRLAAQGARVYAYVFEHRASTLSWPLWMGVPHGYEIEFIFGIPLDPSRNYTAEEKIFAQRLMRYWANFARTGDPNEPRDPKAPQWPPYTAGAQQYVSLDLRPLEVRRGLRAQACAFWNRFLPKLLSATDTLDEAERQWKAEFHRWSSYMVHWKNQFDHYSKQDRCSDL

[5] = Lethal dose was measured at 24 hour in mice following intraperitoneal administration.; format: toxicity, organism-based; conditions: mouse, in vivo, ip
In short: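 Mice fasted overnight and dosed ip at 10 mL/kg, then housed singly in novel cages. Lethality scored over 24 h using at least four dose levels with nine animals per dose. LD50 calculated by Spearman-Karber.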

[6] = species on record: Mus musculus; test: Minimal dose to produce side effects was determined for tremor in mice; format: functional; in short: as §1
[7] = species on record: Mus musculus; test: Minimal dose to produce side effects was determined for diarrhea in mice; format: functional; in short: as §1
[8] = species on record: Mus musculus; test: Minimal dose to produce side effects was determined for salivation in mice; format: functional; in short: as §1

Row | Structure (SMILES) | Dose [1] [mg/kg] | Dose [2] [mg/kg] | Dose [3] [mg/kg] | IC50 [4] [nM] | LD50 at 24 h [5] [mg/kg] | Dose [6] [mg/kg] | Dose [7] [mg/kg] | Dose [8] [mg/kg]
1 | CCCCCCCNC(=O)Oc1ccc2c(c1)[C@]1(C)CCN(C)[C@@H]1N2C [EPTASTIGMINE] | 10 | 1.8 | 10 | – | – | – | – | –
2 | CCCCCCCNC(=O)Oc1ccc2c(c1)C1CCN(C)C2C1 (stereo unspecified) | 10 | – | 10 | 143 | 18 | – | – | –
3 | CCCCCCNC(=O)Oc1ccc2c(c1)C1CCN(CC)C2C1 (stereo unspecified) | 3.2 | 1.8 | 3.2 | 125 | 9 | – | – | –
4 | CCN1CCC2CC1c1ccc(OC(=O)NC)cc12 (stereo unspecified) | – | – | – | 171 | 1 | – | – | –
5 | CCCCCCNC(=O)Oc1ccc2c(c1)C1CCN(C)C2C1 (stereo unspecified) | 3.2 | – | 5.6 | – | 6 | – | – | –
6 | CNC(=O)Oc1ccc2c(c1)[C@]1(C)CCN(C)[C@@H]1N2C [PHYSOSTIGMINE] | – | – | – | – | – | 0.32 | 0.32 | 0.32
7 | CCCCNC(=O)Oc1ccc2c(c1)C1CCN(CC)C2C1 (stereo unspecified) | – | – | – | 206 | – | – | – | –
8 | CCCCCCNC(=O)Oc1ccc2c(c1)C1(C)CCN(CC)C2C1 (stereo unspecified) | – | – | – | 133 | 9 | – | – | –
9 | CCCCCCCNC(=O)Oc1ccc2c(c1)C1(C)CCN(CC)C2C1 (stereo unspecified) | 1.8 | 1 | – | 159 | 4 | – | – | –
10 | CCCCCCCNC(=O)Oc1ccc2c(c1)C1CCN(CC)C2C1 (stereo unspecified) | 17.8 | 3.2 | 17.8 | 169 | 22 | – | – | –
11 | CCCCCCNC(=O)Oc1ccc2c(c1)[C@]1(C)CCN(CC)[C@@H]1C2 | 3.2 | 1.8 | 3.2 | – | 4 | – | – | –
